Laboratory results as given in PubChem BioAssay AID652202 (Vanderbilt Specialized Chemistry Center, 2013).
The source made the active and inactive calls. How the calls were made is not given here.

Target: Metabotropic glutamate receptor 3 (Rattus norvegicus) (UniProt P31422)
Assay: mGlu3 modulation of glutamate calcium response, selectivity assay for mGlu5 silent allosteric modulator project, cell-based, rat, TRex293, Galpha15, Fluo4 calcium (AID 652202)
Settings: TRex293 rmGlu3+Galpha15, Fluo4 calcium mobilization
Summary of the method: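 Test system: TRex293 cells with rat mGlu3 and Galpha15 / Medium: HBSS/HEPES/probenecid buffer, pH 7.4 / Also added: glutamate, 10 nM–1 mM / Doses: compound at 10 µM, 1% DMSO / Times: Fluo4-AM loading 60 min at 37 °C, glutamate added at 80 s / Signal: Fluo4 calcium fluorescence / Measure: modulation of glutamate concentration-response by compound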

Metabotropic glutamate receptor 3 (Rattus norvegicus), sequence (P31422 whole entry, looked up): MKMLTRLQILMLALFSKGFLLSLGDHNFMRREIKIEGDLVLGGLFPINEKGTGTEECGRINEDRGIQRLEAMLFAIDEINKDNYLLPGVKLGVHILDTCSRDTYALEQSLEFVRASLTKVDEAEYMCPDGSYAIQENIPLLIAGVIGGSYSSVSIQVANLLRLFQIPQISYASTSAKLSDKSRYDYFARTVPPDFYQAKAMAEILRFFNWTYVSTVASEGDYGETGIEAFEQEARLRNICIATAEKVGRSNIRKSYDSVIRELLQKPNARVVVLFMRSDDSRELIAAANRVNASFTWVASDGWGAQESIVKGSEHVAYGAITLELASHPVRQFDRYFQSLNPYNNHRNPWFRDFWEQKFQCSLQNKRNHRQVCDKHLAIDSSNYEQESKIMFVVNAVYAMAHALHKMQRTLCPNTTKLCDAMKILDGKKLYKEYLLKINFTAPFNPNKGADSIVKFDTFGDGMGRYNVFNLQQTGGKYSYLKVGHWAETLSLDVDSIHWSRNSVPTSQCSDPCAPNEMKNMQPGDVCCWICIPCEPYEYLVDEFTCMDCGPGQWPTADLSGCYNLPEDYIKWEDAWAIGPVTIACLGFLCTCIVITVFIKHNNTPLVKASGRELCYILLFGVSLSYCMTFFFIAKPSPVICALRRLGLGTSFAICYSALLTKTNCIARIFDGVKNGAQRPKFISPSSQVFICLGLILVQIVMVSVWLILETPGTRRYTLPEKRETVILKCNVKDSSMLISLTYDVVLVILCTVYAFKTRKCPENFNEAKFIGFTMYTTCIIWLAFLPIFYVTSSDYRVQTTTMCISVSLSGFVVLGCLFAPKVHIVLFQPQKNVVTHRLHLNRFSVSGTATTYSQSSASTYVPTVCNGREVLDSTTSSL

- glutamate EC50 in presence of 10 uM compound: inactive
Compound: O=C(c1ccc(C#Cc2cccc(F)c2)cn1)N1CC2CC2C1 (stereo unspecified)
